# From PubChem
# TCR CD3 inh – human TCR-CD3 binding inhibition; TAMRA-labeled TCR probe fluorescence, biochemical; inhibition, % at 9.4 µM; 360,000 compounds, 0.37% hits; AID 651800; in the data active = inhibition above about 19%;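 note: recombinant mutant TCR 2C K166C tagged with TAMRA read by polarization; 0% = receptor in buffer alone and 100% = receptor with positive control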
# DDE Tn7 FP inh – inhibitors of Tn7 peptide binding to human fibrin DD(E); P02675; FP displacement of FITC-Tn7 peptide from fibrin DD(E); 0% = median of compound wells per plate; inhibition, % at 8.3 µM; 370,000 compounds, 0.13% hits;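 active = inhibition above the mean of compounds falling within the control limits plus 3 SD of them, cut at about 14% in these data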;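 note: 0% = plate median of compound wells and 100% = 10 µM Aha-Tn7 peptide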
#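 Assay system: Human clot-derived fibrin DD(E) complex | Buffer or medium: Tris/NaCl/CaCl2 buffer, pH 7.8 | Repeats: One replicate per compound | Benchmarks: Aha-Tn7 high control | Measure: % inhibition scaled between sample-field median and high-control FP | Schedule: 10 min plus 3 h, room temperature | Signal: Fluorescence polarization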
# ABHD4 inh – inhibitors of mouse ABHD4; purified mABHD4, FP-Rh probe fluorescence polarization; inhibition, % at 8.92 µM; Q8VD66; 370,000 compounds, 0.54% hits;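 active = inhibition exceeding the mean over every tested compound plus 3 SD, cut at about 30% in these data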;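 note: 0% = plate median of compound wells and 100% = S159A mutant with DMSO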
# Target sequence (Q8VD66 whole entry, looked up): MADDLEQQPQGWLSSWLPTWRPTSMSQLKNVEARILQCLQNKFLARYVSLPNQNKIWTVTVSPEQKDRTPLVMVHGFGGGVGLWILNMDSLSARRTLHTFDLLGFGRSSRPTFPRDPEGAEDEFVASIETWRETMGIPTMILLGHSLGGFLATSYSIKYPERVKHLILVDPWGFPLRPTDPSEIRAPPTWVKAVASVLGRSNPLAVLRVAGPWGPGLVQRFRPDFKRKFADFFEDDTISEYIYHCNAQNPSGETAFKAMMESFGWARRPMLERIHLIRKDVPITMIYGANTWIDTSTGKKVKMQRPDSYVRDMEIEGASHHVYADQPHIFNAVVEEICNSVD
#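 assay system = mABHD4 protein | compound dosing = single nominal dose of 8.92 µM, 0.89% DMSO final | read-out basis = percent inhibition of probe binding, normalized to plate controls | schedule = Enzyme–compound pre-incubation 45 min, then probe 60 min, both 25 °C | detection = fluorescence polarization, excitation 525 nm, emission 598 nm, BODIPY TMR filters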
# DDE Tn6 FP inh – DD(E)-Tn6 binding inhibition, primary FP screen; Fibrin DD(E) TRITC-Tn6 fluorescence polarization displacement; inhibition, % at 8.3 µM; 370,000 compounds, 0.21% hits;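 active = inhibition above a per-campaign cutoff: mean of compounds within control limits plus 3 SD, cut at about 15% in these data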;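 note: 0% = median of all compound wells on the plate and 100% = blocking peptide control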
# HTRA1 inh – HTRA1 (human) protease inhibition | Q92743 | recombinant HTRA1, FP-rhodamine activity-based probe, fluorescence polarization | inhibition, % at 5.96 µM | 340,000 compounds, 0.5% hits | AID 504803; in the data active = inhibition above about 36%;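 note: 0% = enzyme with DMSO and 100% = wells lacking enzyme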
# SIAE inh – human SIAE inhibition, primary screen. 370,000 compounds, 0.69% hits. Q9HAT2. inhibition, % at 9.66 µM. SIAE FP-Rh probe binding, fluorescence polarization;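 active = inhibition above a cutoff: mean of compounds within the control limits plus 3 SD of those, cut at about 17% in these data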;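 note: 0% = plate median of compound wells and 100% = probe without SIAE protein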
# Starred values were filed as active, the others as inactive; x = no result given. Hits are enriched below; roughly 1.8% of the tested compounds scored in any of these assays.
SMILES,TCR CD3 inh,DDE Tn7 FP inh,ABHD4 inh,DDE Tn6 FP inh,HTRA1 inh,SIAE inh
CC1CCN(S(=O)(=O)c2ccc(NC(=O)Cn3nnc(-c4ccccc4)n3)cc2)CC1,16,-4,-82,19*,-40,-63
N#Cc1ccc(CN2CCN(C(=O)c3cc(C4CC4)nn3-c3ccccc3)CC2)cc1,2,0,-4,-1,-6,5
O=C(Nc1cccc(F)c1)C1CCCN(S(=O)(=O)c2cccc3cccnc23)C1 (stereo not drawn),-8,4,-4,-2,-5,4
CCSC(=Nc1ccccc1)C1=C(O)COC1=O,-1,3,-11,-4,-2,19*
COC(=O)CC1C(=O)NCCN1C(=O)c1ccc2oc(C(C)C)nc2c1 (stereo not drawn),7,3,-1,7,3,-5
COc1ccc(-n2c(C)c3c(OC)cccc(=O)c3c2C)cc1,-10,1,15,-2,14,-2
CCN(CC)c1ccc(NC(=O)c2cc3c(C)nn(-c4ccccc4)c3s2)cc1,x,-4,-2,-5,x,-8
COc1ccccc1CNC(=O)C(=O)NCC1OCCCN1S(=O)(=O)c1cccs1 (stereo not drawn),-3,4,6,0,2,2
CCCCC(=O)OCC(=O)C1(O)Cc2c(O)c3c(c(O)c2C(OC2CC(NC(=O)C(F)(F)F)C(O)C(C)O2)C1)C(=O)c1c(OC)cccc1C3=O (stereo not drawn),-7,0,-2,43*,27,12
O=C(O)c1ccccc1Nc1ccccc1,-1,-2,5,-5,3,0
CC1(C(=O)NS(=O)(=O)c2ccccc2Cl)CCN1C(=O)CCc1ccc(Cl)cc1Cl (stereo not drawn),2,-4,-4,1,x,3
Cc1cccc(C)c1NC(=O)CSc1nnc(-c2ccco2)c(-c2ccco2)n1,x,x,x,x,50*,x
CN(CC(=O)Nc1ccccc1Cl)C(=O)COC(=O)c1ccc(=O)n(Cc2ccccc2)n1,-3,3,1,3,0,4
O=C(O)CCc1nn2cc(-c3ccccc3)nc2[nH]c1=O,12,-4,1,-2,3,0
COc1ccc(OC)c2cc3ccccc3cc12,1,18*,23,-2,33,4
NS(=O)(=O)c1cccc(C(=O)NC2CCSc3ccccc32)c1 (stereo not drawn),1,-5,-4,-3,-7,3
O=C(CCO)c1ccc(O)cc1,27*,8,8,7,11,5
COc1cc2c(cc1OC)[C@@H](NC(=O)c1ccncc1)[C@H](C)[C@H]2c1ccccc1,-5,1,1,-11,x,1
Nc1nonc1-n1nnc(C(=O)N/N=C/c2ccco2)c1CSc1ccc(Cl)cc1,-4,5,-9,0,-21,-76
Cc1csc(NC(=O)CSc2nnc(-c3ccncc3)o2)n1,2,2,11,17*,1,-1
COc1ccc(S(=O)(=O)Nc2cc(SCC(=O)O)c(O)c3ccccc23)cc1,5,-1,49*,6,34,16
Cn1cccc1C(=O)NCC(c1ccco1)N1CCCCC1 (stereo not drawn),-1,-1,-4,-6,-4,-1
S=c1[nH]nc(-c2ccccc2)n1/N=C/C=C/c1ccco1,5,-3,27,4,13,9
CCOc1cc(CNc2ccc(O)cc2)ccc1OCc1ccc(Cl)cc1Cl,x,x,x,x,62*,x
CC1(C)N([O-])c2cc([N+](=O)[O-])ccc2[N+]1=O,16,0,37*,-1,x,6
SMILES,TCR CD3 inh,DDE Tn7 FP inh,ABHD4 inh,DDE Tn6 FP inh,HTRA1 inh,SIAE inh
c1ccc(-c2nnc(-c3ccco3)o2)cc1,9,1,6,-3,7,0
CCOC(=O)c1[nH]c(=O)c2ccccc2c1O,0,-5,1,2,-2,6
Cc1cccc(C)c1OCC(=O)N/N=C/c1cc2c(cc1[N+](=O)[O-])OCO2,5,6,1,0,2,-2
COc1cc2c(ccc3cc(OC)c(OC)c(O)c32)cc1O,39*,3,6,3,24,17
CC(=O)Oc1cc2cccc(OC(C)=O)c(=O)c2c(OC(C)=O)c1OC(C)=O,x,x,x,x,70*,x
Oc1c(CN2CCc3ccccc3C2)cc(Cl)c2cccnc12,x,x,x,x,69*,x
CC(=O)NNC(=S)Nc1cc(S(=O)(=O)N(C)C)ccc1C,9,4,3,5,10,2
CC(C)C(Cl)=NOC(=O)Nc1ccc(F)cc1,3,-4,0,20*,4,-3
O=C(NC1CCCCN(Cc2cccc(C(F)(F)F)c2)C1=O)c1ccc(COc2ccccc2)cc1 (stereo not drawn),x,-4,-12,-3,x,-6
Cc1nn2cc(-c3ccccc3)nc2[nH]c1=O,0,-5,0,-4,4,22*
COC(=O)[C@]12C[C@H](CC(=O)N3CCCC3)C(=O)N(CCc3ccc(OC)c(OC)c3)C1=C[C@H](C1CCCC1)O[C@@H]2C,x,12,0,2,x,1
O=[N+]([O-])c1cc(Cl)c(O)c2ncccc12,1,-5,18,-2,55*,13
O=C(O)CSc1cc(NS(=O)(=O)c2ccc(Cl)cc2)c2ccccc2c1O,7,5,39*,3,23,10
NNc1nc(C(F)(F)F)nc2ccccc12,1,3,5,6,-3,6
COCCN(C(=O)CNC(=O)c1ccco1)C(C(=O)NC1CCCC1)c1cccc(OC)c1 (stereo not drawn),1,1,4,3,3,-3
CCOc1ccccc1-c1c2cc(O)c(=O)cc-2oc2cc(O)c(O)cc12,x,x,x,x,85*,x
CCC[C@@H](CN1CCC[C@H]1CN1C(N)=NC[C@@H]1Cc1ccccc1)N1C[C@@H](Cc2ccccc2)N(CCc2ccc(Cl)c(Cl)c2)C1=N,-3,3,34*,-4,-5,11
C/C(=N\NC(=O)COc1cccc(Cl)c1)c1ccc2c(c1)OCCO2,2,-1,3,-3,3,1
N#Cc1c(SCC(=O)Nc2nc3ccc(Br)cc3s2)sc2c(O)cc(=O)[nH]c12,15,-9,-4,-3,-17,-49
O=S(=O)(Nc1cc(Sc2cccc3cccnc23)c(O)c2ccccc12)c1ccc(F)cc1,-3,-5,38*,-11,x,10
CN(C)c1ccc(N=Cc2ccco2)cc1,x,x,x,x,55*,x
O=C(C1CCN(S(=O)(=O)c2ccc3[nH]c(=O)oc3c2)CC1)N1CCCN(Cc2ccccc2)CC1,x,3,6,5,x,10
Cc1nn(CC(=O)NC2CCCCC2)c(C)c1[N+](=O)[O-],0,6,-4,-10,3,2
O=C(Nc1cccc(C(F)(F)F)c1)Oc1ccc(Cl)c2cccnc12,4,-7,-35,5,46*,-16
C/C(=N/NC(=S)Nc1cccc(C)c1)c1cccc([N+](=O)[O-])c1,1,4,3,-3,-12,15
